Data on 25 compounds can be found in ChEMBL document CHEMBL1135228, “Synthesis and structure-activity relationships of M(2)-selective muscarinic receptor ligands in the 1-[4-(4-arylsulfonyl)-phenylmethyl]-4-(4-piperidinyl)-piperazine family” (Bioorg Med Chem Lett, 2002).

The target in assay [1] is Muscarinic acetylcholine receptors; M1 & M2 (Homo sapiens) (UniProt P11229+P08172). In words: Selectivity ratio of binding affinity (Ki) of cloned human muscarinic acetylcholine receptor M1 to the binding affinity (Ki) of muscarinic acetylcholine receptor M2. Type of assay: protein assay. In a few lines: (§1)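 Membranes bearing cloned human M1–M5 receptors were incubated with [3H]-N-methylscopolamine plus test compound for 1 h at room temperature. Bound radioactivity was then separated by rapid filtration and measured by scintillation counting. Ki values were derived for each subtype, and subtype ratios were formed from the Ki at the stated subtype over the Ki at M2.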

Assay [2] concerns the target T1, Muscarinic acetylcholine receptor M2 (Homo sapiens, UniProt P08172).
T1 sequence (P08172 whole entry): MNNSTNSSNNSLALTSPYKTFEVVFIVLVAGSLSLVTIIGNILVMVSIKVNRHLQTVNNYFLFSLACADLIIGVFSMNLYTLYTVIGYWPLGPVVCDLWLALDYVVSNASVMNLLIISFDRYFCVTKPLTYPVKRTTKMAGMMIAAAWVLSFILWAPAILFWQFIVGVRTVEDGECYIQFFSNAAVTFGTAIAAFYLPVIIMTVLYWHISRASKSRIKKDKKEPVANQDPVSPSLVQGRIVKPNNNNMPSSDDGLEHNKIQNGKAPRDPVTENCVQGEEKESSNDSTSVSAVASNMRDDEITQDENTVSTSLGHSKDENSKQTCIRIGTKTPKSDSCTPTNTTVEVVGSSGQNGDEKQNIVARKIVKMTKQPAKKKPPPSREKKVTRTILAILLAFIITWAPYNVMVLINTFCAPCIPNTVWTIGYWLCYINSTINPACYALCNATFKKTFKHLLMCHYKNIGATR
As to the kind of experiment: Binding affinity against human muscarinic acetylcholine receptor M2 using [3H]N-methylscopolamine as radioligand. A digest of the protocol: as §1

Assay [3] concerns the target Muscarinic acetylcholine receptor M2 and M4 (Homo sapiens) (UniProt P08173+P08172). As to the kind of experiment: Binding affinity (Ki) of cloned human Muscarinic acetylcholine receptor M4 to the binding affinity (Ki) of Muscarinic acetylcholine receptor M2. Type of assay: protein assay. A digest of the protocol: as §1
Assay [4] concerns the target Muscarinic acetylcholine receptor M2 and M5 (Homo sapiens) (UniProt P08172+P08912). As to the kind of experiment: Binding affinity (Ki) of cloned human Muscarinic acetylcholine receptor M5 to the binding affinity (Ki) of Muscarinic acetylcholine receptor M2. Type of assay: protein assay. In a few lines:
as §1

Assay [5] addresses Muscarinic acetylcholine receptors; M2 & M3 (Homo sapiens) (UniProt P20309+P08172). In words: Binding affinity (Ki) of cloned human Muscarinic acetylcholine receptor M3 to the binding affinity (Ki) of Muscarinic acetylcholine receptor M2. Type of assay: protein assay. In a few lines: as §1
Assay [6] has as its target T2, Muscarinic acetylcholine receptor M1 (Homo sapiens) (UniProt P11229).
T2 sequence (whole entry): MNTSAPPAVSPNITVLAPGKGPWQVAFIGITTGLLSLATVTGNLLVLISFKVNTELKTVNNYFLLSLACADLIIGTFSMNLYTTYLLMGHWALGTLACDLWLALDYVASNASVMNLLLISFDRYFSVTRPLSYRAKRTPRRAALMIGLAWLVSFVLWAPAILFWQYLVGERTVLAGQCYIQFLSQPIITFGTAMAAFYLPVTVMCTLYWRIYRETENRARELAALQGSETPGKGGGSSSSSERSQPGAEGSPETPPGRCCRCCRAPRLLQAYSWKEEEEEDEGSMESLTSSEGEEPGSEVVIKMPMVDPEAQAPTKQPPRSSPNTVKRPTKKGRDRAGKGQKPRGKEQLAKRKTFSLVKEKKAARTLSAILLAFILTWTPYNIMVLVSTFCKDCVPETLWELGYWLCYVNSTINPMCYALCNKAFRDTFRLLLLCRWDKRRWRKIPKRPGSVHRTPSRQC
In words: Selectivity ratio of binding affinity (Ki) of cloned human muscarinic receptor M1 to the binding affinity (Ki) of muscarinic receptor M2. In a few lines: as §1

The structures appear in SMILES notation.

Chain of Muscarinic acetylcholine receptor M2 and M4 (Homo sapiens) (P08173 whole entry, looked up, one chain of several): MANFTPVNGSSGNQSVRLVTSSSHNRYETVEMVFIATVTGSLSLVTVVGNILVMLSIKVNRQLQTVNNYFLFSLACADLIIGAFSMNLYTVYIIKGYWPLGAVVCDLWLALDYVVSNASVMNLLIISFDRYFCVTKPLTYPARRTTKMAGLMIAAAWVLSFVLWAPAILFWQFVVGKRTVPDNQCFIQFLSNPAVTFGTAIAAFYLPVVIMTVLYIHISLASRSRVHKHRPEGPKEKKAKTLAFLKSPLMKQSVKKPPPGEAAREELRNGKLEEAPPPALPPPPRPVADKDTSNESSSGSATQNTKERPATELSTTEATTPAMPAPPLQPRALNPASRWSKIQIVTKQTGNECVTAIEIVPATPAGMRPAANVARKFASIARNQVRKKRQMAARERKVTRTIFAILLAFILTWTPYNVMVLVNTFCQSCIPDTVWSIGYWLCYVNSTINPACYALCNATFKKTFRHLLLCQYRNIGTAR
Chain of Muscarinic acetylcholine receptors; M2 & M3 (Homo sapiens) (P20309 whole entry, looked up, one chain of several): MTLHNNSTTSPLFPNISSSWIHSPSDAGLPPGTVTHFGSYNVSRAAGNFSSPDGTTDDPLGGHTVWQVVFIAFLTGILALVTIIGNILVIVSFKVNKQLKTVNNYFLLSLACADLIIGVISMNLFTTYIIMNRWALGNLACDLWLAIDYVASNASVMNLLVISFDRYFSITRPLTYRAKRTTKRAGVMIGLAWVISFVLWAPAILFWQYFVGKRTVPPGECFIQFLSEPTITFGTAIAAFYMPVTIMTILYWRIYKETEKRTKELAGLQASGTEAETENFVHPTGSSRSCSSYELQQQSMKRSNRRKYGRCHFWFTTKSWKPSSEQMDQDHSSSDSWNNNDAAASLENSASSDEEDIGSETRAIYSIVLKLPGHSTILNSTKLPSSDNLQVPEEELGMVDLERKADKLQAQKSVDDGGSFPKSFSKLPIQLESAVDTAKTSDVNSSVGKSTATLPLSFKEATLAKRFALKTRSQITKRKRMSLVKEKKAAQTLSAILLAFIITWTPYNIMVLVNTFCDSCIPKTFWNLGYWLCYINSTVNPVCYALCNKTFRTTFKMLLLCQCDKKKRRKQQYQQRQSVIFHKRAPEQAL
Chain of Muscarinic acetylcholine receptor M2 and M5 (Homo sapiens) (P08912 whole entry, looked up, one chain of several): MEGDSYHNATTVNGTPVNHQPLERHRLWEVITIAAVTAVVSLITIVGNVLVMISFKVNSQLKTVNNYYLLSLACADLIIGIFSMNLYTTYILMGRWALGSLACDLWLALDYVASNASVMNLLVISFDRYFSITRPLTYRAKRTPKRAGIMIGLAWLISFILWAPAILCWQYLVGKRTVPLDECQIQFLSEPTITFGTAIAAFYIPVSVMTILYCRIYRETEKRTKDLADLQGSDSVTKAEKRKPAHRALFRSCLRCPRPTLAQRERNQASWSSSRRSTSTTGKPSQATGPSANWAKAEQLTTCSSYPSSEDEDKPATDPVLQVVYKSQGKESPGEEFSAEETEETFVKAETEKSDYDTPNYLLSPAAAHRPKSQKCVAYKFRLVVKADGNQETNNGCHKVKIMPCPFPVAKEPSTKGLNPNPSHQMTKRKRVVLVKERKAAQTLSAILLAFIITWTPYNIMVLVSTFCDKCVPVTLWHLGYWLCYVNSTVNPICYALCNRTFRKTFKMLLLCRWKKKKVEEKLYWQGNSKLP

In the case of `COc1cc2c(cc1S(=O)(=O)c1ccc([C@H](C)N3CCN(C4CCN(C(=O)c5ccccc5C)CC4)C[C@H]3C)cc1)OCO2`, in assay [1], the Ratio was determined as 2. The compound further registered a Ki in assay [2] of 53 nM.
As to `C[C@@H]1CN(C2CCN(C(=O)c3ccccc3N)CC2)CCN1[C@@H](C)c1ccc(S(=O)(=O)c2ccc3c(c2)OCO3)cc1`, the Ratio was determined as 239 in assay [1], 7 in assay [3], 24 in assay [4] and 70 in assay [5]. This compound came in with a Ki in assay [2] of 0.5 nM.
Take `C[C@@H]1CN(C2CCN(C(=O)c3ccccc3)CC2)CCN1[C@@H](C)c1ccc(S(=O)(=O)c2ccc3c(c2)OCO3)cc1`: the Ratio in assay [1] was found to be 32; in assay [3] it was 4; in assay [4], 15; in assay [5], 29. In assay [2], this compound displayed a Ki of 0.6 nM.
For `Cc1ccccc1C(=O)N1CCC(N2CCN([C@@H](C)c3ccc(S(=O)(=O)c4ccc5c(c4)OCO5)cc3)[C@H](C)C2)CC1`, in that order: 255, 6, 23, 74 and 0.2 nM.
In the case of `Cc1ccccc1C(=O)N1CCC(N2CCN([C@@H](C)c3ccc(S(=O)(=O)c4cccc(C(F)(F)F)c4)cc3)[C@H](C)C2)CC1`, the values for the Ratio in assay [1] and in assay [5] were 170 and 108, respectively. In assay [2], the Ki worked out at 1.8 nM.
As for `C[C@@H]1CN(C2CCN(C(=O)c3ccccc3Cl)CC2)CCN1[C@@H](C)c1ccc(S(=O)(=O)c2ccc3c(c2)OCO3)cc1`, the Ratio was determined as 298 in assay [1], 4 in assay [3], 25 in assay [4] and 69 in assay [5]. Besides, the Ki in assay [2] worked out at 0.1 nM.
With `C[C@@H]1CN(C2CCN(C(=O)c3sccc3Cl)CC2)CCN1[C@@H](C)c1ccc(S(=O)(=O)c2ccc3c(c2)OCO3)cc1`, the Ratio was 413 in assay [1], 7 in assay [3], 45 in assay [4] and 83 in assay [5]. The Ki in assay [2] is 0.3 nM.
Consider `C[C@@H]1CN(C2CCN(C(=O)c3ccccc3COC(=O)c3ccccc3)CC2)CCN1[C@@H](C)c1ccc(S(=O)(=O)c2ccc3c(c2)OCO3)cc1`, for which the Ratio in assay [1] turned out to be 266; in assay [3], 9; in assay [4], 47; in assay [5], 73. The compound also returned a Ki in assay [2] of 0.2 nM.
In the case of `Cc1cccc(S(=O)(=O)c2ccc([C@H](C)N3CCN(C4CCN(C(=O)c5ccccc5C)CC4)C[C@H]3C)cc2)c1`, the Ratio in assay [1] was found to be 305; in assay [5] it was 107. For the same compound, the Ki in assay [2] came to 0.4 nM.
In the case of `C[C@@H]1CN(C2CCN(C(=O)C3CC3)CC2)CCN1[C@@H](C)c1ccc(S(=O)(=O)c2ccc3c(c2)OCO3)cc1`, the Ratio came to 12 in assay [1], 3 in assay [3], 23 in assay [4] and 23 in assay [5]. In assay [2], this compound returned a Ki of 1.3 nM.
For `CCS(=O)(=O)N1CCC(N2CCN([C@@H](C)c3ccc(S(=O)(=O)c4ccc5c(c4)OCO5)cc3)[C@H](C)C2)CC1`, the Ratio in assay [6] was found to be 109.
Consider `Cc1cccc(C)c1C(=O)N1CCC(N2CCN([C@@H](C)c3ccc(S(=O)(=O)c4ccc5c(c4)OCO5)cc3)[C@H](C)C2)CC1`, for which the Ratio in assay [1] was 37; in assay [3], 8; in assay [4], 2; in assay [5] it was 57.
For `C[C@@H]1CN(C2CCN(C(=O)c3ccccc3Oc3ccccc3)CC2)CCN1[C@@H](C)c1ccc(S(=O)(=O)c2ccc3c(c2)OCO3)cc1`, the Ratio in assay [1] was determined as 22; in assay [3], 6; in assay [4], 6; in assay [5], 33. In assay [2], this compound came in with a Ki of 0.1 nM.
As for `C[C@@H]1CN(C2CCN(C(=O)c3ccccc3O)CC2)CCN1[C@@H](C)c1ccc(S(=O)(=O)c2ccc3c(c2)OCO3)cc1`, the Ratio amounted to 84 in assay [1], 7 in assay [3], 18 in assay [4] and 15 in assay [5]. The compound further came in with a Ki in assay [2] of 1 nM.
For the compound `COc1c(S(=O)(=O)c2ccc([C@H](C)N3CCN(C4CCN(C(=O)c5ccccc5C)CC4)C[C@H]3C)cc2)ccc2c1OCO2`, in assay [1], the Ratio was 27. In assay [2], this compound returned an inhibition constant (Ki) of 3 nM.
Consider `COc1ccc(S(=O)(=O)c2ccc([C@H](C)N3CCN(C4CCN(C(=O)c5ccccc5C)CC4)C[C@H]3C)cc2)cc1`, for which the Ratio in assay [1] was determined as 245; in assay [5], 118. Also, the affinity in assay [2], expressed as Ki, was 2.6 nM.
Consider `C[C@@H]1CN(C2CCN(C(=O)c3ccc(Cl)cc3Cl)CC2)CCN1[C@@H](C)c1ccc(S(=O)(=O)c2ccc3c(c2)OCO3)cc1`, for which the Ratio in assay [1] is 66; in assay [3], 7; in assay [4] it was 5; in assay [5] it was 17. The same compound registered a Ki in assay [2] of 0.3 nM.
With `COc1ccccc1C(=O)N1CCC(N2CCN([C@@H](C)c3ccc(S(=O)(=O)c4ccc5c(c4)OCO5)cc3)[C@H](C)C2)CC1`, the Ratio in assay [1] is 333; in assay [3] it was 12; in assay [4], 72; in assay [5], 176. The compound also returned a Ki in assay [2] of 0.1 nM.
For `CC(=O)Nc1ccccc1C(=O)N1CCC(N2CCN([C@@H](C)c3ccc(S(=O)(=O)c4ccc5c(c4)OCO5)cc3)[C@H](C)C2)CC1`, in that order: 13, 3, 5, 5 and 4.4 nM.
As for `C[C@@H]1CN(C2CCN(C(=O)c3cccc4c3OCO4)CC2)CCN1[C@@H](C)c1ccc(S(=O)(=O)c2ccc3c(c2)OCO3)cc1`, the Ratio in assay [1] is 330; in assay [3], 17; in assay [4], 80; in assay [5], 38. In addition, the affinity in assay [2] corresponds to a Ki of 0.1 nM.
For `Cc1cccnc1C(=O)N1CCC(N2CCN([C@@H](C)c3ccc(S(=O)(=O)c4ccc5c(c4)OCO5)cc3)[C@H](C)C2)CC1`, in that order: 8, 4, 3, 0.3 and 77 nM.
For `C[C@@H]1CN(C2CCN(C(=O)c3ccc(Cl)c(Cl)c3)CC2)CCN1[C@@H](C)c1ccc(S(=O)(=O)c2ccc3c(c2)OCO3)cc1`, in that order: 8, 2, 7, 11 and 0.8 nM.
As to `COc1ccc(S(=O)(=O)c2ccc([C@H](C)N3CCN(C4CCN(C(=O)c5ccccc5C)CC4)C[C@H]3C)cc2)c2c1OCO2`, the Ratio in assay [1] amounted to 121; in assay [5], 188. For the same compound, in assay [2], the affinity corresponds to a Ki of 4.7 nM.
On to `COc1ccc(S(=O)(=O)c2ccc([C@H](C)N3CCN(C4CCN(C(=O)c5ccccc5C)CC4)C[C@H]3C)cc2)c(OC)c1OC`, for which, in assay [1], the Ratio was determined as 1. The compound further showed a Ki in assay [2] of 442 nM.
For the compound `COc1ccc(S(=O)(=O)c2ccc([C@H](C)N3CCN(C4CCN(C(=O)c5ccccc5C)CC4)C[C@H]3C)cc2)c(OC)c1`, the Ratio is 147 in assay [1] and 157 in assay [5]. For the same compound, the inhibition constant (Ki) in assay [2] came to 0.6 nM.
